According to ChEMBL document CHEMBL1126929, “Syntheses of 2,5- and 2,6-difluoronorepinephrine, 2,5-difluoroepinephrine, and 2,6-difluorophenylephrine: effect of disubstitution with fluorine on adrenergic activity” (J Med Chem, 1993):

Tests used:
[1] = biological target: T1, Adrenergic receptor alpha-1 (Rattus norvegicus, UniProt P15823+P23944+P43140); assay: Displacement of [3H]WB-4101 from adrenergic alpha 1 receptor of rat cerebral cortical membranes; format: cell membranes, Membrane
T1 sequence (P15823 whole entry): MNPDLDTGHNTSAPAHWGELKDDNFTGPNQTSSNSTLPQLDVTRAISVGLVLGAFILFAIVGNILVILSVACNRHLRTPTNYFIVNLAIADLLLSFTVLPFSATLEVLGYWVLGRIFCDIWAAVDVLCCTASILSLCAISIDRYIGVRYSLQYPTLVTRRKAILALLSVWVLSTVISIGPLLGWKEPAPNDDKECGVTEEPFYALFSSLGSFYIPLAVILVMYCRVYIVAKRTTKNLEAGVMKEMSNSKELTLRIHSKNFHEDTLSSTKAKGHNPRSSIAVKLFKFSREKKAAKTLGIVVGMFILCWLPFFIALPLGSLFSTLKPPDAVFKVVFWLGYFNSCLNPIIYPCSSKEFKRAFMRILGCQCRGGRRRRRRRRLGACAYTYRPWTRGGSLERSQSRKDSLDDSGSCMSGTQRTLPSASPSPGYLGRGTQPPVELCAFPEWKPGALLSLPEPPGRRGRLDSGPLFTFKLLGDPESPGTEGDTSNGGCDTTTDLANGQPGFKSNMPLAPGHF
T1 sequence (P23944 whole entry): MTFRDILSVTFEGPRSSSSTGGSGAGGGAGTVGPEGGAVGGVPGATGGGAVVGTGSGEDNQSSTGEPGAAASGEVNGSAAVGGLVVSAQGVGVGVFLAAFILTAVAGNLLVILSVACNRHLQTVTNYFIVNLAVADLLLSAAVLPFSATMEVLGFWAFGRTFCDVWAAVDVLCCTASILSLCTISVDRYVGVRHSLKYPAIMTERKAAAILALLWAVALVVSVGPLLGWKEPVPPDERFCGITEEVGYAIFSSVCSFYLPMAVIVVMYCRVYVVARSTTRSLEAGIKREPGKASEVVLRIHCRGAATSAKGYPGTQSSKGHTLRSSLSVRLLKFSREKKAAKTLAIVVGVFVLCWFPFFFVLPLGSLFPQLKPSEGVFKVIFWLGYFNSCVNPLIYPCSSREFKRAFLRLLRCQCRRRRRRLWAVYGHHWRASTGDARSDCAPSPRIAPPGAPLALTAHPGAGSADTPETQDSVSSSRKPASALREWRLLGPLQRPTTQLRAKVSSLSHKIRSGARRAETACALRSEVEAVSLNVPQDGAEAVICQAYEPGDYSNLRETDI
T1 sequence (P43140 whole entry): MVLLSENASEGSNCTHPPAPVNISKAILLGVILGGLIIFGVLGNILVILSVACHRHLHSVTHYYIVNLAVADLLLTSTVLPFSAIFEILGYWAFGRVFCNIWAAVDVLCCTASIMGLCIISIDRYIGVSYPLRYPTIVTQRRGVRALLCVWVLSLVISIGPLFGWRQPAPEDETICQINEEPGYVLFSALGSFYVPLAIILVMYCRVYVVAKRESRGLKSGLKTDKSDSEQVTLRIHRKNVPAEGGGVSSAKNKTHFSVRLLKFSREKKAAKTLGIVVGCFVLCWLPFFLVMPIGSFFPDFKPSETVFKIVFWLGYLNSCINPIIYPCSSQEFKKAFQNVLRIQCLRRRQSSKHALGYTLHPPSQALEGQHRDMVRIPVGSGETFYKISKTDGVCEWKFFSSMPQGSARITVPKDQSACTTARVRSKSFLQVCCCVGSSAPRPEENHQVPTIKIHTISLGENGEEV

Cavia porcellus = organism: Cavia porcellus; assay: Effective concentration for stimulation of [3H]phosphoinositide formation in guinea pig synaptoneurosomes expressing alpha-1 receptor; format: functional
Procedure, shortened: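 α1 agonism was read as stimulation of [³H]phosphoinositol formation in guinea pig synaptoneurosomes. EC50 is given as a mean. Efficacy is expressed relative to the parent amine set at 100.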

[2] = biological target: T2, Adrenergic receptor alpha-2 (Rattus norvegicus, UniProt P22086+P19328+P22909); assay: Displacement of [3H]clonidine from adrenergic alpha 2 receptor of rat cerebral cortical membranes; format: cell membranes, Membrane
T2 sequence (P22086 whole entry): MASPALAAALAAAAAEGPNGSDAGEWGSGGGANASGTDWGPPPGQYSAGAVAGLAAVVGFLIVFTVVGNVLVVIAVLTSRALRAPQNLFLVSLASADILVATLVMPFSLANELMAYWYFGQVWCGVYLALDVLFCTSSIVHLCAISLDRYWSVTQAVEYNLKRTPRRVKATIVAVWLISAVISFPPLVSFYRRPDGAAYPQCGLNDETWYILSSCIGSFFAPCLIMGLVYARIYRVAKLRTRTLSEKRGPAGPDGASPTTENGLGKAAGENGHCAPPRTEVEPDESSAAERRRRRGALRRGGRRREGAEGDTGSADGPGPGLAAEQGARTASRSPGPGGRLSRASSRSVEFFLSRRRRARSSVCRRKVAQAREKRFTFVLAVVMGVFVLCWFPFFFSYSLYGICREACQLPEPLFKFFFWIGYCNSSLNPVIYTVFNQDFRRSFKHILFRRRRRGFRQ
T2 sequence (P19328 whole entry): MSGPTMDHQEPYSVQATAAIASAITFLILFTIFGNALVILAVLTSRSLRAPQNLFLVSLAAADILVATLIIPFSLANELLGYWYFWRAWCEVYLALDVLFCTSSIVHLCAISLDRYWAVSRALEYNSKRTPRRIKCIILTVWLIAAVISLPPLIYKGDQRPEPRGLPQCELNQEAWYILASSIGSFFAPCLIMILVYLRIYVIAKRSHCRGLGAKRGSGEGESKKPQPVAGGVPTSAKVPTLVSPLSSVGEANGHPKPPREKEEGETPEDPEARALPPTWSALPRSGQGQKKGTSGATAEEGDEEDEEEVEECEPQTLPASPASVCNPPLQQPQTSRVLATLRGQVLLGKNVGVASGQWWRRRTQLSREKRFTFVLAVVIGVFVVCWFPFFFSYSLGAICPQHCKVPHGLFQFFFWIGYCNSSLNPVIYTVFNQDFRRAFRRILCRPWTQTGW
T2 sequence (P22909 whole entry): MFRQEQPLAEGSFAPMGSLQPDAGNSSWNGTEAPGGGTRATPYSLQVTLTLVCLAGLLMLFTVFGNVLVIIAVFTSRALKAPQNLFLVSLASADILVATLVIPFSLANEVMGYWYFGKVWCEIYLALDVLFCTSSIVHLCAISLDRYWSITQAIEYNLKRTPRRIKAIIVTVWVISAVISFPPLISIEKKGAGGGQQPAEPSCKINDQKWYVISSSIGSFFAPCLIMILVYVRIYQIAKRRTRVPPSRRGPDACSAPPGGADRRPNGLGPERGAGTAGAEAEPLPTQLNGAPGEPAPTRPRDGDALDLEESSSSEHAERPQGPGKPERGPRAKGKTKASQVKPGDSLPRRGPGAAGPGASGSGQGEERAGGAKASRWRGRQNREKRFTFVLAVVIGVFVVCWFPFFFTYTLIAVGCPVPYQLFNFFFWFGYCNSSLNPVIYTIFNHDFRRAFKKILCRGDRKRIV

[3] = biological target: Beta-1 adrenergic receptor (Rattus norvegicus, UniProt P18090); assay: Displacement of [3H]dihydroalprenolol from adrenergic beta 1 receptor of rat cerebral cortical membranes; format: cell membranes, Membrane
Adrenergic receptor beta = Adrenergic receptor beta (Rattus norvegicus, UniProt P18090+P10608+P26255); assay: Stimulation of cyclic AMP accumulation in C6 glioma cells expressing adrenergic beta receptor; format: functional, cell-based
Procedure, shortened: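 β agonism was read as stimulation of cyclic AMP accumulation in rat C6 glioma cells. EC50 is given as a mean. Efficacy is expressed relative to the parent amine set at 100.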

[4] = biological target: Beta-2 adrenergic receptor (Rattus norvegicus, UniProt P10608); assay: Binding affinity against adrenergic beta 2 receptor versus 1 nM [3H]dihydroalprenolol in rat […] cerebellar membranes; format: cell membranes, Cerebellum, Membrane
Sequence of Beta-2 adrenergic receptor (P10608 whole entry): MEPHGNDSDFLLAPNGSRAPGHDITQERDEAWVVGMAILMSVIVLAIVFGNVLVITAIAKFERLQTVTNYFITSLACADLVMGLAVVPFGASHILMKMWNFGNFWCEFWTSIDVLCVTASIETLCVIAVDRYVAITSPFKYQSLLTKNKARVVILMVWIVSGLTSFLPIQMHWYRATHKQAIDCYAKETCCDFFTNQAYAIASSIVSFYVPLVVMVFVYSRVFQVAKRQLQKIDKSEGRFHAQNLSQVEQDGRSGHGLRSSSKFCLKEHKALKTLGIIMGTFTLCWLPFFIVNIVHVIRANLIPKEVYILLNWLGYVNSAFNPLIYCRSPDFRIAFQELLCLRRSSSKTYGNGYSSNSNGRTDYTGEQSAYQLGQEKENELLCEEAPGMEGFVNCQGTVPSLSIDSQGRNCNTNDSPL

Sequence of Beta-1 adrenergic receptor (P18090 whole entry): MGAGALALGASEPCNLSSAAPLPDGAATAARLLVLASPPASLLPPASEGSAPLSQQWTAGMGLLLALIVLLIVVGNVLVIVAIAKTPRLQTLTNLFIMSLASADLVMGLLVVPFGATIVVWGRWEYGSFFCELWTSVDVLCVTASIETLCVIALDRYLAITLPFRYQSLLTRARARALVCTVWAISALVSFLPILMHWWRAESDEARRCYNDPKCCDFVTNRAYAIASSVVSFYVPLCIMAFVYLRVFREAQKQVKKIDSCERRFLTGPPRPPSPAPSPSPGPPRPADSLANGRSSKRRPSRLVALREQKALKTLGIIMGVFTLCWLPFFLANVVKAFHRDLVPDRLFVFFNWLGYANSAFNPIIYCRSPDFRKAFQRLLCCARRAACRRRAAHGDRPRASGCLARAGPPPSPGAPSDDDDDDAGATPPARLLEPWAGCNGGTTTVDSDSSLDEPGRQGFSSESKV

| SMILES | Ki [1] [µM] | EC50 (Cavia porcellus) [µM] | Ki [2] [µM] | Ki [3] [µM] | EC50 (Adrenergic receptor beta) [µM] | Ki [4] [µM] |
| --- | --- | --- | --- | --- | --- | --- |
| CNCC(O)c1c(F)ccc(O)c1F (stereo not given) | 17 | 4.3 | 0.94 | 81 | – | – |
| CNCC(O)c1cc(O)c(O)cc1F (stereo not given) | – | – | 0.009 | 63 | > 1.5 | – |
| NCC(O)c1ccc(O)c(O)c1F (stereo not given) | 23 | > 180 | 2.1 | – | – | – |
| CNC[C@H](O)c1cccc(O)c1 [PHENYLEPHRINE] | – | 6 | – | – | – | – |
| NCC(O)c1cc(O)c(O)c(F)c1 (stereo not given) | 2.3 | – | 0.15 | 1.5 | – | 5.5 |
| CNCC(O)c1cc(O)ccc1F (stereo not given) | 2.1 | 8 | 0.23 | 180 | – | – |
| CNCC(O)c1cccc(O)c1F (stereo not given) | 17 | 80 | 1.2 | 4 | – | – |
| CNCC(O)c1ccc(O)c(O)c1F (stereo not given) | – | – | 0.066 | – | – | – |
| CNCC(O)c1cc(F)c(O)c(O)c1F (stereo not given) | 39 | 2.6 | 1.2 | 2.3 | – | 0.71 |
| NCC(O)c1c(F)cc(O)c(O)c1F (stereo not given) | – | > 100 | 0.75 | > 50 | > 100 | – |
| CNCC(O)c1ccc(F)c(O)c1 (stereo not given) | – | 16 | – | – | – | – |
| NCC(O)c1cc(O)c(O)cc1F (stereo not given) | – | 4.2 | – | – | – | – |
| NCC(O)c1cc(F)c(O)c(O)c1F (stereo not given) | 24 | 83 | 3.5 | 5.6 | – | – |
| CNC[C@H](O)c1ccc(O)c(O)c1 [EPINEPHRINE] | – | – | – | 1.2 | – | – |
